From ChEMBL document CHEMBL4334441, “Exploitation of Antibiotic Resistance as a Novel Drug Target: Development of a β-Lactamase-Activated Antibacterial Prodrug” (J Med Chem, 2019)
Converted amounts (≈) assume the structure as drawn. The source made the active and inactive calls. No cut-off for these calls is given here.

How the values were obtained:
[1] = tested on: Escherichia coli; test: Growth inhibition of Escherichia coli CFT073 harboring pSU18 and CTX-M-1 incubated for 18 hrs by broth microdilution method; settings: CFT073, 18 h
[2] = tested on: Escherichia coli; test: Growth inhibition of ciprofloxacin-susceptible Escherichia coli CFT073 harboring pSU18 incubated for 18 hrs by broth microdilution method; type: organism-based; settings: in vivo
Procedure, shortened: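 MIC determination in E. coli CFT073, either wild type or carrying pSU18 (empty pEMP, or encoding CTX-M, NDM-1 or KPC). Dose–response growth curves were run, and each point is the mean ± SEM of n = 3. The MIC is the minimal concentration that inhibits bacterial growth.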

[3] = Prodrug activation in Escherichia coli CFT073 harboring CTX-M-1 assessed as bacterial CTX-M-1-mediated compound hydrolysis incubated for 1 hr by 1H-NMR analysis; settings: bacteria
Procedure, shortened: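 Whole-cell hydrolysis used E. coli CFT073 carrying pSU18 encoding CTX-M-1. The read-out was percentage of compound hydrolysed after 60 min.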

[4] = tested on: Escherichia coli; test: Growth inhibition of ciprofloxacin-susceptible Escherichia coli DH5[alpha] incubated for 18 hrs by broth microdilution method; type: organism-based; settings: in vivo
Procedure, shortened: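 MIC determination against E. coli DH5α, either lacking β-lactamase or expressing the ESBL TEM-116. The MIC is the minimal concentration that inhibits bacterial growth.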

[5] = Selectivity ratio of MIC for ciprofloxacin-susceptible Escherichia coli CFT073 harboring pSU18 to MIC for ciprofloxacin-susceptible Escherichia coli DH5[alpha]; type: ADME
[6] = tested on: Escherichia coli; test: Growth inhibition of Escherichia coli DH5[alpha] expressing ESBL TEM-116 incubated for 18 hrs by broth microdilution method; type: functional
[7] = Drug metabolism in CTX-M-1-deficient Escherichia coli DH5[alpha] assessed as compound hydrolysis at 100 uM incubated for 60 mins by 1H-NMR spectra analysis; type: ADME; settings: CTX-M-1-deficient Escherichia coli DH5alpha cells, read-out: Drug metabolism
[8] = Prodrug activation in Escherichia coli DH5[alpha] expressing beta-lactamase CTX-M-1 assessed as bacterial CTX-M-1-mediated compound hydrolysis at 100 uM incubated for 60 mins by 1H-NMR spectra analysis; settings: bacteria
[9] = Prodrug activation in Escherichia coli DH5[alpha] expressing TEM-116 assessed as bacterial TEM-116 mediated compound hydrolysis at 50 uM incubated for 60 mins by 1H-NMR spectra analysis; settings: bacteria
[10] = Prodrug activation in Escherichia coli DH5[alpha] expressing TEM-116 assessed as bacterial TEM-116 mediated compound hydrolysis at 100 uM incubated for 90 mins by 1H-NMR spectra analysis; settings: bacteria, 1.5 h
[11] = Drug metabolism in TEM-116-deficient Escherichia coli DH5[alpha] assessed as compound hydrolysis at 100 uM incubated for 90 mins by 1H-NMR spectra analysis; type: ADME; settings: TEM-116-deficient Escherichia coli DH5alpha cells, read-out: Drug degradation
[12] = molecular target: DNA gyrase (Escherichia coli) (UniProt P0AES6+P0AES4); settings: 1 uM
[13] = tested on: Enterococcus faecalis; test: Effect on growth of Enterococcus faecalis ATCC 29212 incubated for 18 hrs by broth microdilution method; type: organism-based; settings: in vivo
[14] = tested on: Enterococcus faecalis; test: Effect on growth of Enterococcus faecalis GW01 incubated for 18 hrs by broth microdilution method; type: organism-based; settings: in vivo

SMILES	MIC [1] [µM]	MIC [2]	Drug metabolism [3] [%]	MIC [4] [µM]	Selectivity ratio [5]	MIC [6] [µM]	metabolised at 1 h, 100 µM [7] [%]	Drug metabolism [8] [%]	Drug metabolism [9] [%]	Drug metabolism [10] [%]	metabolised at 1.5 h, 100 µM [11] [%]	inhibition [12]	Activity [13]	Activity [14]
COc1ccc(C(=O)N[C@@H]2C(=O)N3C(C(=O)O)=C(COC(C)=O)CS[C@H]23)cc1	> 400	> 400 µM	3	> 800	<= 2	> 800								
CC(=O)OCC1=C(C(=O)O)N2C(=O)[C@@H](NC(=O)c3ccco3)[C@H]2SC1	> 400	> 400 µM	64	> 400	<= 2	> 400								
CC(=O)N[C@@H]1C(=O)N2C(C(=O)O)=C(COC(C)=O)CS[C@H]12	> 400	400 µM (≈ 126 µg/mL)	67	200 (≈ 62.9 µg/mL)	<= 2									
CC(=O)OCC1=C(C(=O)O)N2C(=O)[C@@H](NC(=O)Cc3ccsc3)[C@H]2SC1	> 400	50 µM (≈ 19.8 µg/mL)	32	50 (≈ 19.8 µg/mL)	<= 2	200 (≈ 79.3 µg/mL)								
CC(=O)OCC1=C(C(=O)O)N2C(=O)[C@@H](NC(=O)Cc3cccs3)[C@H]2SC1 [CEPHALOTHIN]	> 400	25 µM (≈ 9.91 µg/mL)	68	12.5 (≈ 4.96 µg/mL)	<= 2	100 (≈ 39.6 µg/mL)	0	100	61					
CC(=O)OCC1=C(C(=O)O)N2C(=O)[C@@H](NC(=O)Cc3cccc(C)c3)[C@H]2SC1	> 400	200 µM (≈ 80.9 µg/mL)	16	200 (≈ 80.9 µg/mL)	<= 2	400 (≈ 162 µg/mL)								
CC(=O)OCC1=C(C(=O)O)N2C(=O)[C@@H](NC(=O)Cc3ccccc3)[C@H]2SC1 [CEFALORAM]	> 400	50 µM (≈ 19.5 µg/mL)	17	50 (≈ 19.5 µg/mL)	<= 2	100 (≈ 39 µg/mL)								
CC(=O)OCC1=C(C(=O)O)N2C(=O)[C@@H](NC(=O)Cc3ccc(Oc4ccccc4)cc3)[C@H]2SC1	> 400	> 400 µM	4	> 800	<= 2	> 800	0	94		54	13			
CC(=O)OCC1=C(C(=O)O)N2C(=O)[C@@H](NC(=O)Cc3ccc(Cl)cc3)[C@H]2SC1	> 400	100 µM (≈ 42.5 µg/mL)	14	100 (≈ 42.5 µg/mL)	<= 2	400 (≈ 170 µg/mL)								
CC(=O)OCC1=C(C(=O)O)N2C(=O)[C@@H](NC(=O)Cc3ccc(F)cc3)[C@H]2SC1	> 400	100 µM (≈ 40.8 µg/mL)	18	100 (≈ 40.8 µg/mL)	<= 2	200 (≈ 81.7 µg/mL)								
CC(=O)OCC1=C(C(=O)O)N2C(=O)[C@@H](NC(=O)Cc3ccc(C)cc3)[C@H]2SC1	> 400	100 µM (≈ 40.4 µg/mL)	7	100 (≈ 40.4 µg/mL)	<= 2	400 (≈ 162 µg/mL)								
CC(=O)OCC1=C(C(=O)O)N2C(=O)[C@@H](NC(=O)c3ccc(C)cc3)[C@H]2SC1	> 400	> 400 µM	3	> 400	<= 2	> 400								
CCCCCC(=O)N[C@@H]1C(=O)N2C(C(=O)O)=C(COC(C)=O)CS[C@H]12	> 400	100 µM (≈ 37 µg/mL)	7	200 (≈ 74.1 µg/mL)	<= 2	> 800								
CC(=O)OCC1=C(C(=O)O)N2C(=O)[C@@H](NC(=O)Cc3cccc(Oc4ccccc4)c3)[C@H]2SC1	> 400	>= 400 uM		> 800	<= 2	> 800								
CC(=O)OCC1=C(C(=O)O)N2C(=O)[C@@H](NC(=O)c3ccc([N+](=O)[O-])cc3)[C@H]2SC1				> 400		> 400								
CC(=O)OCC1=C(C(=O)O)N2C(=O)[C@@H](NC(=O)C3CCCCC3)[C@H]2SC1				> 400		> 400								
CC(=O)OCC1=C(C(=O)O)N2C(=O)[C@@H](NC(=O)Cc3ccc(-c4ccccc4)cc3)[C@H]2SC1	> 400	> 400 µM	4	> 800	<= 2	> 800	0	100		69	14			
CCCC(=O)N[C@@H]1C(=O)N2C(C(=O)O)=C(COC(C)=O)CS[C@H]12	> 400	200 µM (≈ 68.5 µg/mL)	25	100 (≈ 34.2 µg/mL)	<= 2	400 (≈ 137 µg/mL)								
CC(=O)OCC1=C(C(=O)O)N2C(=O)[C@@H](NC(=O)Cc3ccc(Br)cc3)[C@H]2SC1	> 400	100 µM (≈ 46.9 µg/mL)	9	200 (≈ 93.9 µg/mL)	<= 2	800 (≈ 375 µg/mL)								
O=C(O)c1cn(C2CC2)c2cc(N3CCNCC3)c(F)cc2c1=O [CIPROFLOXACIN]												Active	Toxic	Toxic
CC(=O)OCC1=C(C(=O)O)N2C(=O)[C@@H](NC(=O)c3ccccc3)[C@H]2SC1	> 400	> 400 µM	26	> 400	<= 2	> 400								
CC(=O)OCC1=C(C(=O)O)N2C(=O)[C@@H](NC(=O)[C@H](C)c3ccccc3)[C@H]2SC1	> 400	> 400 µM		400 (≈ 162 µg/mL)	<= 2	> 800								
CC(=O)OCC1=C(C(=O)O)N2C(=O)[C@@H](NC(=O)Cc3cc(Br)cs3)[C@H]2SC1	> 400	50 µM (≈ 23.8 µg/mL)		50 (≈ 23.8 µg/mL)	<= 2	200 (≈ 95.1 µg/mL)								
